Laboratory results as given in ChEMBL document CHEMBL4433206, “Novel Lysine-Based Thioureas as Mechanism-Based Inhibitors of Sirtuin 2 (SIRT2) with Anticancer Activity in a Colorectal Cancer Murine Model” (J Med Chem, 2019).
Activity calls are given as the source filed them. The calls are words filed in the database; no cut-off is given here.

Tests used:
CCD-841CoN = assay: Growth inhibition of human CCD-841-CoN cells after 72 hrs by CellTiter-Blue assay; format: cell-based
Outline: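 3000 cells/well seeded, 20 h at 37 °C. Inhibitor added at final 1–100 μM, then 72 h at 37 °C. Viability read by CellTiter-Blue after 4 h at 37 °C, fluorescence 560 nm excitation/590 nm emission. GI50 derived.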

A549 = assay: Potency index, ratio of TM GI50 to compound GI50 for growth inhibition of human A549 cells; format: functional
[1] = target: T1, NAD-dependent protein deacetylase sirtuin-1 (Homo sapiens) (UniProt Q96EB6); assay: Inhibition of SIRT1 in human HCT116 cells assessed as increase in acetylated p53 K382 level at 25 uM after 6 hrs by Western blot analysis; format: cell-based
T1 sequence (whole entry): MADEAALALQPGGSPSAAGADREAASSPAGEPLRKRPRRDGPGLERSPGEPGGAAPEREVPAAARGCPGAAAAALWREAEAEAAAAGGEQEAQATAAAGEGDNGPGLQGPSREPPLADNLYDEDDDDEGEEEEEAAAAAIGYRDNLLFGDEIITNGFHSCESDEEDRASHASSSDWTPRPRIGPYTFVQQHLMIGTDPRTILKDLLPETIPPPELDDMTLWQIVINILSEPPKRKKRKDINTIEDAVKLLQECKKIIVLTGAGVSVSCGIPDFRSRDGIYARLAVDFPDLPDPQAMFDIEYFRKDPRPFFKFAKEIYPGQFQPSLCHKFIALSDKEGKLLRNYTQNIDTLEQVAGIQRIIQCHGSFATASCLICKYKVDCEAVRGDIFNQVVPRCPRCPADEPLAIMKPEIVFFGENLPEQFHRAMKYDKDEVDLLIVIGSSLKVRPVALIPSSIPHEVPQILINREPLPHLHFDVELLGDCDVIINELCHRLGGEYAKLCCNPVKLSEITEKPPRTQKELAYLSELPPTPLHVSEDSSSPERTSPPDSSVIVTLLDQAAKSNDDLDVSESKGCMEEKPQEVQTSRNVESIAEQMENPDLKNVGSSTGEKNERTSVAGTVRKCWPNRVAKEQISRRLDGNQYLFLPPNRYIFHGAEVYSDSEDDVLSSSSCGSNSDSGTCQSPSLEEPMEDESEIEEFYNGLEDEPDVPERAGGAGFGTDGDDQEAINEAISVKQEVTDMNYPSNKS

[2] = target: T2, NAD-dependent protein deacetylase sirtuin-2 (Homo sapiens) (UniProt Q8IXJ6); assay: Inhibition of SIRT2 in human HCT116 cells assessed as increase in alpha-tubulin acetylation at 25 uM incubated for 6 hrs by DAPI staining-based laser scanning confocal microscopic analysis; format: cell-based
T2 sequence (whole entry): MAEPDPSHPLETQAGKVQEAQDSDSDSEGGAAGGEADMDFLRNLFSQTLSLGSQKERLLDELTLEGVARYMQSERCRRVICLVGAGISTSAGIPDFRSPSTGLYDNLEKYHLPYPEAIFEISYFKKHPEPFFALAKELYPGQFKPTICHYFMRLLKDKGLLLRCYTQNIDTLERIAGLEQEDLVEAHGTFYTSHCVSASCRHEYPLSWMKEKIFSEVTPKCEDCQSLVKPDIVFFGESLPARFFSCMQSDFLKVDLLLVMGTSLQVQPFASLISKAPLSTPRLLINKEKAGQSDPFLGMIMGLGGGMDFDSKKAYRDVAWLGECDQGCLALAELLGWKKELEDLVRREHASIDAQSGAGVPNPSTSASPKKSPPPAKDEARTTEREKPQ
Outline: (§1)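 HCT116 cells were seeded at 400 000 on poly-D-lysine-coated glass-bottom dishes and grown 24 h. Cells were treated with DMSO or inhibitor for 6 h at 37 °C, fixed in ice-cold methanol, and blocked in TBS/0.1% Triton X-100/5% BSA. They were stained with anti-acetyl α-tubulin (1:100, overnight, 4 °C), then Cy3 anti-mouse, and mounted with DAPI. Imaging was by confocal microscopy.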

MCF7 [3] = assay: Growth inhibition of human MCF7 cells after 72 hrs by CellTiter-Blue assay; format: functional; details: MCF7, 72 h
SW948 = assay: Potency index, ratio of TM GI50 to compound GI50 for growth inhibition of human SW948 cells; format: functional
MCF7 [4] = assay: Potency index, ratio of TM GI50 to compound GI50 for growth inhibition of human MCF7 cells; format: functional
HCT-116 [5] = assay: Antitumor activity against human HCT116 cells harboring KRAS G13D mutant xenografted in NSG mouse assessed as tumor growth inhibition by measuring reduction in tumor volume at 100 mg/kg, ip administered daily for 12 days and measured post-last dose relative to control; format: functional; details: HCT-116, ip, 288 h, read-out: TGI
Outline: (§2)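 NSG mice, female and male, about 4–8 weeks old, were implanted with 1 × 10⁶ HCT116 cells on both sides of the abdomen. Tumours grew 3–5 days until visible. Compound was given ip daily for 12 days in vehicle containing 10% DMSO and 10% Kolliphor EL (dosing solution 10 mg/mL); control mice received vehicle. Tumour volume was measured daily; tumours were excised and weighed on the last day. Unpaired two-tailed t-test.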

HCT-116 [6] = assay: Potency index, ratio of TM GI50 to compound GI50 for growth inhibition of human HCT116 cells; format: functional
MDA-MB-231 = assay: Potency index, ratio of TM GI50 to compound GI50 for growth inhibition of human MDA-MB-231 cells; format: functional
[7] = target: T2, NAD-dependent protein deacetylase sirtuin-2 (Homo sapiens); assay: Inhibition of SIRT2 in human HCT116 cells assessed as increase in alpha-tubulin acetylation at 50 uM incubated for 6 hrs by DAPI staining-based laser scanning confocal microscopic analysis; format: cell-based; outline: as §1
HCT-116 [8] = assay: Inhibition of anchorage-independent cell growth in human HCT116 cells assessed as reduction in colony formation at >=10 uM incubated for 5 days followed by compound re-addition and measured after 9 to 11 days by nitro blue tetrazolium chloride-based soft agar colony formation assay relative to control; format: functional
Outline: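 HCT116 cells were mixed at 500 cells/mL into 0.3% agar growth layer over a 0.6% agar base layer (McCoy's medium, 10% calf serum). Both layers held inhibitor at 2.5–50 μM final. Wells were run in triplicate at 37 °C. Inhibitor-containing growth layer was added again at day 5. At 9–11 days, nitro blue tetrazolium was added overnight and colonies were imaged and counted.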

HCT-116 [9] = assay: Antitumor activity against human HCT116 cells harboring KRAS G13D mutant xenografted in NSG mouse assessed as tumor growth inhibition by measuring reduction in tumor volume at 25 mg/kg, ip administered daily for 12 days and measured daily during compound dosing; format: functional, organism-based; outline: as §2
HCT-116 [10] = assay: Antitumor activity against human HCT116 cells harboring KRAS G13D mutant xenografted in NSG mouse assessed as tumor growth inhibition by measuring reduction in tumor weight at 25 mg/kg, ip administered daily for 12 days and measured post-last dose; format: functional, organism-based; outline: as §2

Row | inhibition [1] | inhibition [2] | GI50 (MCF7 [3]) [µM] | inhibition [7] | Compound | GI50 (CCD-841CoN) [µM] | RatioGI50 (A549) | RatioGI50 (SW948) | RatioGI50 (MCF7 [4]) | inhibition in vivo at 100 mg/kg (HCT-116 [5]) [%] | RatioGI50 (HCT-116 [6]) | RatioGI50 (MDA-MB-231) | growth inhibition (GI) (HCT-116 [8]) [%] | TGI (HCT-116 [9]) | TGI (HCT-116 [10])
1 | inactive | Active | 18.4 | Active | CCCCCCCCCCNC(=S)NCCCC[C@H](NC(=O)OCc1ccccc1)C(=O)Nc1ccccc1 | 47.4 | 2 | 2 | 2 | 37 | 2 | 2 | 100 |  | 
2 | inactive | Active | 42.6 | Active | CCCCCCCCNC(=S)NCCCC[C@H](NC(=O)OCc1ccccc1)C(=O)Nc1ccccc1 |  |  |  |  | 80 |  |  | 100 | inactive | inactive
